Screening results: PubChem, several laboratories
Rows were chosen to be rich in hits. Some 1.9% of all compounds tested hit in one or more screens of this group.
ASAP1 GAP inh: inhibitors of human ASAP1 ArfGAP activity; Q9ULH1; ASAP1-stimulated ARF1 GTP hydrolysis, GDP FP detection; inhibition, % at 16.5 µM; hit rate 0.19% among 360,000; AID 624377; in the data active = inhibition above about 25%;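 note: 0% = vehicle with enzyme and substrate and 100% = no enzyme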
FGF22 binding: FGF22 (human) thermal shift binding | activity (Tm shift, normalised), % at 9.99 µM | Q9HCT0 | hit rate 1.5% among 340,000 | recombinant FGF22 thermal shift, SYPRO orange fluorescence; percent of sucrose octasulfate shift, DMSO zero | AID 651658;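 active = mean Tm shift, scaled 0 neutral to 100 positive control, at about 1.3% or above, every replicate too, limit read from the data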
Efflux pump mplx: antifungal efflux pump inhibition, Nile Red retention. S. cerevisiae Candida pump triplex. inhibition, % at 10 µM. hit rate 0.44% among 330,000;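 active = plate passing quality check with inhibition over a set limit, or well fluorescence over plate mean plus 4 SD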;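 note: Nile Red retained in pooled yeast measured as flow cytometry median fluorescence; 0% = buffer negative control and 100% = Enniatin B positive control; higher means more Nile Red kept so more efflux inhibition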
Rtt109 HAT inh: C. albicans Rtt109 histone acetyltransferase inhibition; Q5AAJ8; inhibition, % at 34.9 µM; hit rate 0.16% among 330,000; purified Rtt109/Vps75, ThioGlo CoA-SH fluorescence, 4 h; AID 540336;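 active = inhibition of at least 50% in every replicate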
Target sequence (Q5AAJ8 whole entry, looked up): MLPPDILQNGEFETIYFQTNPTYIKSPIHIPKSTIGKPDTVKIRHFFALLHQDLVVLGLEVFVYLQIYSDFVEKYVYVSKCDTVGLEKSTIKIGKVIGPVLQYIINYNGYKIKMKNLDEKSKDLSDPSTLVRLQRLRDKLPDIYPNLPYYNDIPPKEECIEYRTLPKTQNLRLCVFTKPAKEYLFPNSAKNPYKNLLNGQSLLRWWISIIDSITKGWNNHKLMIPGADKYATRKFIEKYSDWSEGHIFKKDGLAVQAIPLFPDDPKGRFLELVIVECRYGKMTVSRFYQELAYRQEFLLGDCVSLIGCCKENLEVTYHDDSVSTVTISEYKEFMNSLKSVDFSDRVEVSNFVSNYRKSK
ARFGAP1 inh: inhibitors of rat ARFGAP1. Q62848. Arfgap1-stimulated ARF1 GTP hydrolysis, GDP FP detection. inhibition, % at 16.5 µM. hit rate 0.26% among 360,000;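 active = inhibition above a per-plate limit, mean inhibition of low control wells plus 3 SD, cut at about 25% in these data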;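 note: 0% = DMSO wells with enzyme and 100% = wells lacking Arfgap1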
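System: truncated rat Arfgap1 GAP domain / Benchmarks: high control wells lacking Arfgap1, low control full reaction with DMSO / Times: compound-enzyme preincubation 20 min, reaction 120 min, detection 60 min, 25 °C / Repeats: one replicate per compound / Also added: human ARF1(Δ1-17)-GTP substrate / Measured by: Tracer-displacement fluorescence polarization with EDTA stop, 620/688 nm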
ARFGAP1 confirm: rat ARFGAP1 inhibition, confirmed; inhibition, % at 16.5 µM; hit rate 30% among 890; shares compounds with ARFGAP1 inh; AID 651608; ARFGAP1-stimulated ARF1 GTP hydrolysis, GDP tracer FP;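 active = average inhibition over triplicates above the hit cutoff set in the earlier primary screen, cut at about 25% in these data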;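 note: 0% = Arfgap1 plus ARF1-GTP with DMSO and 100% = wells lacking Arfgap1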
* = called active by the depositor; . = no result shown.

SMILES	ASAP1 GAP inh	FGF22 binding	Efflux pump mplx	Rtt109 HAT inh	ARFGAP1 inh	ARFGAP1 confirm
COc1cc(/C=N/NC(=O)c2cc(-c3cccc(Br)c3)nc3ccccc23)cc(OC)c1O	6	0	0	.	27*	7
CCCCN(C)c1c(C)nc2ccc(C(=O)NC3CCN(C)CC3)cn12	1	-1	.	.	-6	.
NC(=O)C1CCN(c2nc(-c3ccccc3Br)cs2)CC1	1	0	0	.	17	.
CCCN1CCC(=NNc2ccc(C(=O)O)cc2)CC1	3	0	0	-15	1	.
CCOc1ccc(NC(=O)Nc2cccc(C(=O)O)c2)cc1	4	0	0	-38	3	.
CCCN(CCC)CCCNC(=O)c1cc2c(-c3ccc(OC)c(OC)c3)nn(C)c2s1	23	0	0	4	47*	85*
COc1ccc([N+](=O)[O-])cc1CN1CCN(c2ncc(Cc3ccccc3)cn2)CC1	-4	0	.	.	26*	-2
COc1ccc2c3c([nH]c2c1)[C@@H](CO)N(C(=O)C1CC1)CC31CN(C(=O)NC(C)C)C1	.	0	.	.	.	.
COc1ccc(OCCNC2CCCC2)cc1	-2	0	0	2	-4	.
CCOC(=O)N1CCN(C(=O)CSc2nc(=O)n3cc(C)ccc3n2)CC1	20	0	0	9	40*	38*
O=C(NCc1ccco1)c1ccc(NC(=O)C2COc3ccccc3O2)cc1 (stereo unspecified)	10	.	0	-2	29*	6
Cc1ccc(C)c(OCC(=O)Nc2ccccc2C(=O)N2CCN(C)CC2)c1	1	0	-1	-8	-3	.
Cc1cc(C)nc(NS(=O)(=O)c2ccc(NC(=O)CSc3ncn[nH]3)cc2)n1	-8	43	0	-25	6	.
COc1ccc(-c2cn3c(C)c(C(=O)NC(C)C)sc3n2)cc1	0	.	0	0	7	.
Oc1ccc2ccccc2c1CNc1ccc2ccccc2c1	19	0	.	0	30*	11
CCOc1ccc(Cl)cc1-c1cc(C(=O)Nc2ccc(OC)cc2OC)[nH]n1	14	0	.	.	60*	121*
COc1ccc(C(=O)NCc2nnc(SCC(=O)N3CCCCCC3)o2)cc1OC	15	0	0	-19	1	.
COCCNc1nc(NCCCN2CCCC2=O)c2sc(-c3ccccc3)cc2n1	19	0	.	.	2	.
Cc1ccc(OCC(=O)Oc2cccc(C)c2)cc1	8	0	0	.	26*	-5
O=C(O)CC1(C(=O)O)CC2C=CC1C2 (stereo unspecified)	8	0	.	.	25*	1
Cc1ccc(NC(=O)Cn2nc(C(=O)Nc3ccc(C)cc3)ccc2=O)cc1	9	0	0	-6	1	.
COc1ccc2c3c([nH]c2c1)[C@H](CO)N(C(=O)Nc1ccc(F)cc1)CC31CCN(C(=O)Cc2ccccc2)CC1	.	0	.	.	.	.
COc1ccc(C(=O)Nc2ccc3ccccc3n2)c(OC)c1OC	6	0	0	-7	-9	.
Cc1ccc(NC(=O)N2CC(C)OC(C)C2)cc1[N+](=O)[O-] (stereo unspecified)	-2	0	.	.	33*	-1
CCCn1c(=O)c2ccccc2n2c(SCC(=O)N3CCc4ccccc4C3)nnc12	1	0	0	-2	-4	.
SMILES	ASAP1 GAP inh	FGF22 binding	Efflux pump mplx	Rtt109 HAT inh	ARFGAP1 inh	ARFGAP1 confirm
COCC(C)n1c(C)cc(C(=O)CN2c3cccc4cccc(c34)S2(=O)=O)c1C (stereo unspecified)	9	0	0	19	29*	26*
C=C(C)C1CC=C(CN2CCN(Cc3ccccc3)CC2)CC1 (stereo unspecified)	13	0	0	13	-11	.
CCC(CC)c1nnc(NC(=O)c2cccc(S(=O)(=O)N3CCOCC3)c2)s1	-3	0	0	-5	28*	-4
Cc1cccc(/C=N/Nc2ccc3ccccc3n2)c1	13	0	0	8	25*	3
Cc1ccc(-c2csc(C3=C(O)CN(NC(=O)c4ccc([N+](=O)[O-])cc4)C3=N)n2)cc1	14	0	0	-2	28*	31*
Nc1nc2ccccc2n1C(=O)c1ccc(F)cc1	-14	0	0	3	-4	.
COc1ccc(-n2c(SCC(N)=O)nc3sc4c(c3c2=O)CCN(C)C4)cc1	22	.	0	-12	37*	37*
